Activity calls are given as the source filed them. No cut-off for these calls is given here.
Assays:
[1] = target: G protein-coupled receptor kinase 5 (Bos taurus, UniProt P43249); experiment: Inhibition of bovine GRK5 after 5 mins after 5 mins in presence of ATP by phosphorimaging assay
[2] = Inhibition of mouse PKA using CREBtide as substrate after 30 mins in presence of ATP by ADP-Glo kinase assay
In short: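 Mouse PKA catalytic subunit activity by ADP-Glo luminescence per kit protocol; inhibition curves fitted to obtain values.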

[3] = target: Rhodopsin kinase GRK1 (Bos taurus, UniProt P28327); experiment: Inhibition of bovine GRK1 (1 to 535 residues) after 5 mins after 5 mins in presence of ATP by phosphorimaging assay
Sequence of Rhodopsin kinase GRK1 (P28327 whole entry, the tested form may be a part): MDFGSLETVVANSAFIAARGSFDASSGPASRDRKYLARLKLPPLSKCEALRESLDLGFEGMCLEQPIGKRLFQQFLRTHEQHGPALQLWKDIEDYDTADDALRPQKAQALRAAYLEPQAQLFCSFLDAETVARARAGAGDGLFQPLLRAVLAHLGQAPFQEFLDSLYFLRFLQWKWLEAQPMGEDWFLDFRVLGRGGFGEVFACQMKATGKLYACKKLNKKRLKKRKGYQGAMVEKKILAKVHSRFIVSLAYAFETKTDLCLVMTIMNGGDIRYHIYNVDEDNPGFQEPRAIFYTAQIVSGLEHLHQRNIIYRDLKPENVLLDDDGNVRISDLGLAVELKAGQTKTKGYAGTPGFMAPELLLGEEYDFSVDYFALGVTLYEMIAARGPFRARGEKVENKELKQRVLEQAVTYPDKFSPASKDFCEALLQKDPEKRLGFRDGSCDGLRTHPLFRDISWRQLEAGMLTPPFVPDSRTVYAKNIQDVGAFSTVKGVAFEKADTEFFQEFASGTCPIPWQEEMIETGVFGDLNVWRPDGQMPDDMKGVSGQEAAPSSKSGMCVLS

[4] = tested on: Liver; experiment: Half life in CD-1 mouse liver microsomes at 1 uM measured up to 60 mins in presence of NADPH by LC-MS/MS analysis; format: ADME, microsome; conditions: 1 h
[5] = target: T1, Beta-adrenergic receptor kinase 1 (Mus musculus) (UniProt Q99MK8); experiment: Inhibition of GRK2 in isoproterenol-stimulated C57/BL6 mouse cardiomyocytes assessed as increase in contractility by measuring cell shortening at 1 uM pretreated for 10 mins followed by beta-AR agonist isoproterenol addition for 2 mins
T1 sequence (whole entry): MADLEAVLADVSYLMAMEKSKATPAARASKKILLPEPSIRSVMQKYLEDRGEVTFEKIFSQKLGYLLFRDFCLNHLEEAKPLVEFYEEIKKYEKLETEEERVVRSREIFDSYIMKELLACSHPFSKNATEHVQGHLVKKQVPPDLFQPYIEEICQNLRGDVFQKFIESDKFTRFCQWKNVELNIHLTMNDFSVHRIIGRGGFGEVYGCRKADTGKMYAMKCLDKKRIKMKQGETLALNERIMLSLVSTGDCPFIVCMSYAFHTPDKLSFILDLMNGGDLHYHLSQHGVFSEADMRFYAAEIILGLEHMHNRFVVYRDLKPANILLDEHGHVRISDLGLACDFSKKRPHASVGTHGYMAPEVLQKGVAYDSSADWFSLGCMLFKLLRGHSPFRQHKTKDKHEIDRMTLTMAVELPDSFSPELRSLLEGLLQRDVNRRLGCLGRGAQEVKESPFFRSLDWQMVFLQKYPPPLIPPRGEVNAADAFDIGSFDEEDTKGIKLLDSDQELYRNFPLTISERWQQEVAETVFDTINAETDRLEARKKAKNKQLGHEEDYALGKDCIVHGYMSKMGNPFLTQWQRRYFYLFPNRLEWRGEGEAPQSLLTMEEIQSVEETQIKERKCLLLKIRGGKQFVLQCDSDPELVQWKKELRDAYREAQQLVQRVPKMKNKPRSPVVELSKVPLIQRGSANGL

[6] = Plasma concentration in CD-1 mouse at 10 mg/kg, ip after 7 hrs administered as single dose by LC-MS/MS analysis; format: ADME, organism-based
In short: (§1)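 Female CD-1 mice given a single ip dose of 10 mg/kg in 15% DMSO/15% PEG-400/70% PBS (v/v); blood sampled at 0.5, 2, 4 and 7 h, centrifuged, plasma frozen at −80 °C; drug quantified by positive-ion MRM LC–MS/MS; parameters by noncompartmental analysis.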

[7] = Plasma concentration in CD-1 mouse at 10 mg/kg, ip after 4 hrs administered as single dose by LC-MS/MS analysis; format: ADME, organism-based; in short: as §1
[8] = tested on: Mus musculus; experiment: AUC (0 to 7 hrs) in CD-1 mouse at 10 mg/kg, ip administered as single dose by LC-MS/MS analysis; format: ADME, organism-based; parameters: time < 7 hr, dose 10 mg/kg, route intraperitoneal; conditions: in vivo; in short: as §1
[9] = target: T1, Beta-adrenergic receptor kinase 1 (Mus musculus); conditions: C57/BL6
[10] = target: T1, Beta-adrenergic receptor kinase 1 (Mus musculus); experiment: Inhibition of GRK2 in isoproterenol-stimulated C57/BL6 mouse cardiomyocytes assessed as increase in contractility by measuring cell shortening at 0.1 uM pretreated for 10 mins followed by beta-AR agonist isoproterenol addition for 2 mins
[11] = target: T1, Beta-adrenergic receptor kinase 1 (Mus musculus); experiment: Inhibition of GRK2 in isoproterenol-stimulated C57/BL6 mouse cardiomyocytes assessed as increase in contractility by measuring cell shortening at 0.5 uM pretreated for 10 mins followed by beta-AR agonist isoproterenol addition for 2 mins

Sequence of G protein-coupled receptor kinase 5 (P43249 whole entry): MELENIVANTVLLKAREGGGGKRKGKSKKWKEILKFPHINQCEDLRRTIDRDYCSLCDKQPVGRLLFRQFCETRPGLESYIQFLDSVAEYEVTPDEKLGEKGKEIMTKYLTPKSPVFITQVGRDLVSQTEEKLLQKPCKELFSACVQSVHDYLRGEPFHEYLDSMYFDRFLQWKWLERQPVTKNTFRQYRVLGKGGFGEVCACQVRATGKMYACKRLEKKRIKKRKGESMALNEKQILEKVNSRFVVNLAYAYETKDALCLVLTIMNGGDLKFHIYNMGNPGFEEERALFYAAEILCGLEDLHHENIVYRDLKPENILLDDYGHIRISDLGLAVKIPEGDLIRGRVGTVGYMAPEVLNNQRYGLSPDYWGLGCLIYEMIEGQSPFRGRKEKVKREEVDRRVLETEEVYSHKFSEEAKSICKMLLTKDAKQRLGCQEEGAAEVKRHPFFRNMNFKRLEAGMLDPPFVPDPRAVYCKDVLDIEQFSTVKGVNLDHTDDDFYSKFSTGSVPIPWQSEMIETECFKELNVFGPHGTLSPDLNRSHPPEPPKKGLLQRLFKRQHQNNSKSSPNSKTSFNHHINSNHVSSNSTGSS

| Compound | IC50 [1] [µM] | IC50 [2] [µM] | IC50 [3] [µM] | also measured |
| --- | --- | --- | --- | --- |
| COc1cccc(OC)c1CNC(=O)c1cc([C@@H]2CCNC[C@H]2COc2ccc3c(c2)OCO3)ccc1F | 38.4 | > 100 | 32 | t1/2 [4]: 24.9 min |
| Cc1cccc(C)c1CNC(=O)c1cc([C@@H]2CCNC[C@H]2COc2ccc3c(c2)OCO3)ccc1F | 42.3 | > 100 | 24.5 | t1/2 [4]: 45.9 min |
| O=C(NCc1c(Cl)cccc1Cl)c1cc([C@@H]2CCNC[C@H]2COc2ccc3c(c2)OCO3)ccc1F | 33.2 | > 100 | 25.8 | t1/2 [4]: 36.4 min |
| O=C(NCCc1cc[nH]n1)c1cc([C@@H]2CCNC[C@H]2COc2ccc3c(c2)OCO3)ccc1F | > 100 | > 100 | > 100 | – |
| O=C(NCCc1cn[nH]c1)c1cc([C@@H]2CCNC[C@H]2COc2ccc3c(c2)OCO3)ccc1F | > 100 | > 100 | > 100 | – |
| Fc1ccc([C@@H]2CCNC[C@H]2COc2ccc3c(c2)OCO3)cc1 [PAROXETINE] | > 100 | > 100 | > 100 | t1/2 [4]: 24.3 min |
| CC1=C(C(=O)Nc2ccc3[nH]ncc3c2)C(c2ccc(F)cc2)NC(=O)N1 (centres undefined) [GSK-180736A] | – | – | > 100 | inhibition [5]: Active; t1/2 [4]: 20.6 min |
| O=C(NCc1ncc[nH]1)c1cc([C@@H]2CCNC[C@H]2COc2ccc3c(c2)OCO3)ccc1F | 14.8 | > 100 | > 100 | – |
| O=C(NCCc1ccccn1)c1cc([C@@H]2CCNC[C@H]2COc2ccc3c(c2)OCO3)ccc1F | > 100 | > 100 | > 100 | – |
| O=C(NCCc1ccncc1)c1cc([C@@H]2CCNC[C@H]2COc2ccc3c(c2)OCO3)ccc1F | > 100 | > 100 | > 100 | – |
| COc1ccccc1CNC(=O)Cc1cc([C@@H]2CCNC[C@H]2COc2ccc3c(c2)OCO3)ccc1F | > 100 | 25.8 | > 100 | – |
| O=C(NCc1ccccc1C(F)(F)F)c1cc([C@@H]2CCNC[C@H]2COc2ccc3c(c2)OCO3)ccc1F | 75.7 | > 100 | > 100 | – |
| O=C(NCc1ccccc1)c1cc([C@@H]2CCNC[C@H]2COc2ccc3c(c2)OCO3)ccc1F | 84.3 | > 100 | > 100 | – |
| O=C(NCCc1ccccc1)c1cc([C@@H]2CCNC[C@H]2COc2ccc3c(c2)OCO3)ccc1F | > 100 | > 100 | > 100 | – |
| Cn1ccc(CNC(=O)c2cc([C@@H]3CCNC[C@H]3COc3ccc4c(c3)OCO4)ccc2F)n1 | > 100 | > 100 | > 100 | – |
| Cn1nccc1CNC(=O)c1cc([C@@H]2CCNC[C@H]2COc2ccc3c(c2)OCO3)ccc1F | > 100 | > 100 | > 100 | – |
| Cn1c(CNc2cccc(C(=O)NCc3ccccc3C(F)(F)F)c2)nnc1-c1ccncc1 | 9.2 | – | 52.1 | concentration at 7 h [6]: 6 nM; concentration at 4 h [7]: 5 nM; AUC [8]: 1.9 µM·h |

| Compound | IC50 [1] [µM] | IC50 [2] [µM] | IC50 [3] [µM] | also measured |
| --- | --- | --- | --- | --- |
| O=C(NCc1c(F)cccc1F)c1cc([C@@H]2CCNC[C@H]2COc2ccc3c(c2)OCO3)ccc1F | 37.2 | > 100 | > 100 | – |
| O=C(NCc1cccnc1)c1cc([C@@H]2CCNC[C@H]2COc2ccc3c(c2)OCO3)ccc1F | 76.3 | > 100 | > 100 | – |
| O=C(NCc1ccncc1)c1cc([C@@H]2CCNC[C@H]2COc2ccc3c(c2)OCO3)ccc1F | > 100 | > 100 | > 100 | – |
| COc1cccc(OC)c1CNC(=O)c1cc(C2NC(=O)NC(C)=C2C(=O)Nc2ccc3[nH]ncc3c2)ccc1F (centres undefined) | > 100 | > 100 | > 100 | t1/2 [4]: 3.82 min |
| O=C(NCc1cn[nH]c1)c1cc([C@@H]2CCNC[C@H]2COc2ccc3c(c2)OCO3)ccc1F | > 100 | > 100 | > 100 | – |
| Cc1cc(CNC(=O)c2cc([C@@H]3CCNC[C@H]3COc3ccc4c(c3)OCO4)ccc2F)n[nH]1 | 4 | > 100 | 86.5 | t1/2 [4]: 10.3 min |
| O=C(NCc1ccn[nH]1)c1cc([C@@H]2CCNC[C@H]2COc2ccc3c(c2)OCO3)ccc1F | – | > 100 | – | MEC [9]: 0.1 µM; concentration at 7 h [6]: 43 nM; concentration at 4 h [7]: 270 nM; inhibition [10]: Active |
| CCCn1c(CNc2cccc(C(=O)NCc3c(F)cccc3F)c2)nnc1-c1ccncn1 | 2.2 | – | 9.1 | – |
| O=C(NCc1ccccn1)c1cc([C@@H]2CCNC[C@H]2COc2ccc3c(c2)OCO3)ccc1F | 17.1 | > 100 | > 100 | inhibition [11]: inactive; inhibition [5]: inactive; t1/2 [4]: 3.15 min |
| CNC(=O)c1cc([C@@H]2CCNC[C@H]2COc2ccc3c(c2)OCO3)ccc1F | > 100 | > 100 | > 100 | – |
| COc1ccccc1CNC(=O)c1cc([C@@H]2CCNC[C@H]2COc2ccc3c(c2)OCO3)ccc1F | > 100 | > 100 | > 100 | – |
| O=C(Cc1cc([C@@H]2CCNC[C@H]2COc2ccc3c(c2)OCO3)ccc1F)NCc1ccccn1 | > 100 | 48.2 | 60 | – |
| O=C(Cc1cc([C@@H]2CCNC[C@H]2COc2ccc3c(c2)OCO3)ccc1F)NCCc1ccccn1 | > 100 | > 100 | > 100 | – |
| O=C(NCCc1c[nH]cn1)c1cc([C@@H]2CCNC[C@H]2COc2ccc3c(c2)OCO3)ccc1F | > 100 | > 100 | > 100 | – |
| O=C(Cc1cc([C@@H]2CCNC[C@H]2COc2ccc3c(c2)OCO3)ccc1F)NCCc1cn[nH]c1 | > 100 | > 100 | > 100 | – |
| O=C(NCCc1c(F)cccc1F)c1cc([C@@H]2CCNC[C@H]2COc2ccc3c(c2)OCO3)ccc1F | 10.2 | > 100 | > 100 | – |
| O=C(NCCc1cccnc1)c1cc([C@@H]2CCNC[C@H]2COc2ccc3c(c2)OCO3)ccc1F | > 100 | > 100 | > 100 | – |

Source: ChEMBL document CHEMBL4043080 (J Med Chem, 2017)
